Assay [1] addresses Norepinephrine transporter (Rattus norvegicus, UniProt Q9WTR4). In words: In vitro binding affinity was determined against NA (noradrenaline) reuptake site of rat in presence of [3H]nisoxetine radioligand.
For assay [2], the target named is T1, Adrenergic receptor alpha-1 (Rattus norvegicus, UniProt P15823+P23944+P43140).
T1 sequence (P15823 whole entry): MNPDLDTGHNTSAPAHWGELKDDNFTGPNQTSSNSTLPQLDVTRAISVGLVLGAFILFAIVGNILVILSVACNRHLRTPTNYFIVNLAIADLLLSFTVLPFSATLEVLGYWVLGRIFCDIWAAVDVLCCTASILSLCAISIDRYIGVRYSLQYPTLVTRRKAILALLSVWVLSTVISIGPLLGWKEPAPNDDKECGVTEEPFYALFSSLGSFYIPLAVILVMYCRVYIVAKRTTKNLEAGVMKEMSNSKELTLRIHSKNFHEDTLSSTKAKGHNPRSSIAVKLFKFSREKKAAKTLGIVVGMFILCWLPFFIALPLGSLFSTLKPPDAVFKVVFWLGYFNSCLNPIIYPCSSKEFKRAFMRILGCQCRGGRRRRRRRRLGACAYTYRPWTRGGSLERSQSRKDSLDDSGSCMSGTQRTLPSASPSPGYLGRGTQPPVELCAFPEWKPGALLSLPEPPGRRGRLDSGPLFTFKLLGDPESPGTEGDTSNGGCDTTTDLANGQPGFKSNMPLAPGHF
T1 sequence (P23944 whole entry): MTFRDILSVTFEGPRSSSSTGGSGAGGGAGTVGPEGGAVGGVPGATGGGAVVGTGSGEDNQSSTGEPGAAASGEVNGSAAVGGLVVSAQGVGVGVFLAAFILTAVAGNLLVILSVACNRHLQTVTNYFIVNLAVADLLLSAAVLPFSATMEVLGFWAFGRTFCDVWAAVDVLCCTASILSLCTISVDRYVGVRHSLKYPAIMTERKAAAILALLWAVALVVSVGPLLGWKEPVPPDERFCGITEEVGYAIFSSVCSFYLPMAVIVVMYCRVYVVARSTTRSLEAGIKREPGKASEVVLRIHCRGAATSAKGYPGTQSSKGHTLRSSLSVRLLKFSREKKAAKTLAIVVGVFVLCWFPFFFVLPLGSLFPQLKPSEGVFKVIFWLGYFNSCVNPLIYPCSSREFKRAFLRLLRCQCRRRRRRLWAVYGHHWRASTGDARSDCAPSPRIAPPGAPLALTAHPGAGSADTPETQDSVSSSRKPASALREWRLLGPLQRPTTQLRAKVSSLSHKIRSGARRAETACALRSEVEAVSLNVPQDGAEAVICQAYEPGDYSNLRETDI
T1 sequence (P43140 whole entry): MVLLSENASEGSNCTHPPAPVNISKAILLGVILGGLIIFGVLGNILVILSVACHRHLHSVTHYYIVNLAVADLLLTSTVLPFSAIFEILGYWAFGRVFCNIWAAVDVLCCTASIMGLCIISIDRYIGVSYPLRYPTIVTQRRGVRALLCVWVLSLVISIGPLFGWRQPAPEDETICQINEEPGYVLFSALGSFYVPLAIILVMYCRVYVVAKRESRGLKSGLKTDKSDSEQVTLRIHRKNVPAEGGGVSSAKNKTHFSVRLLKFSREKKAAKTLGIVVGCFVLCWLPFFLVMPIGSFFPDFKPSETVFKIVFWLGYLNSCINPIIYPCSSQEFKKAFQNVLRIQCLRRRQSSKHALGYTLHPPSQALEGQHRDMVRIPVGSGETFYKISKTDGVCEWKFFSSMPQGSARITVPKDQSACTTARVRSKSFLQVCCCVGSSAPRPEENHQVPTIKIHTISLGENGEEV
The experiment in a line: In vitro binding affinity against alpha-1 adrenergic receptor of rat in presence of [3H]-prazosin radioligand. The format is protein assay.

The target of assay [3] is Sodium-dependent serotonin transporter (Rattus norvegicus, UniProt P31652). In words: In vitro binding affinity was determined against serotonin reuptake site of rat in presence of [3H]paroxetine radioligand.
Sequence of Sodium-dependent serotonin transporter (P31652 whole entry): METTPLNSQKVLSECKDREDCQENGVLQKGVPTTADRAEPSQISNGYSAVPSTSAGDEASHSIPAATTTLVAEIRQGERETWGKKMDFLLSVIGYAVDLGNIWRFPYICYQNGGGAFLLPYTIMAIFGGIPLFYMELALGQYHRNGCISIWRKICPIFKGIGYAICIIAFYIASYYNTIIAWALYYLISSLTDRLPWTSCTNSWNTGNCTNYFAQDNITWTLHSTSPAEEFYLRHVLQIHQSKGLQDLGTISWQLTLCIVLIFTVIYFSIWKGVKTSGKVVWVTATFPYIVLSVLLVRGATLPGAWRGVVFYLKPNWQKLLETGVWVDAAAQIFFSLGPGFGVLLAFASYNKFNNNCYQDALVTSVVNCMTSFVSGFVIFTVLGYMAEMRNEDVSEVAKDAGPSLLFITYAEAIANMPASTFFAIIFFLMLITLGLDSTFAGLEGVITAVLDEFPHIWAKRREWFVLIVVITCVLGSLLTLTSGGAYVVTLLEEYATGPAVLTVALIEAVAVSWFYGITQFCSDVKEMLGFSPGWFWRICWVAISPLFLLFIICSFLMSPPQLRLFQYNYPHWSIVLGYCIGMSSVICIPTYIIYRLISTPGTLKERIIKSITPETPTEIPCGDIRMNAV
Assay [4] has as its target T2, Alpha-2A adrenergic receptor (Homo sapiens) (UniProt P08913).
T2 sequence (whole entry): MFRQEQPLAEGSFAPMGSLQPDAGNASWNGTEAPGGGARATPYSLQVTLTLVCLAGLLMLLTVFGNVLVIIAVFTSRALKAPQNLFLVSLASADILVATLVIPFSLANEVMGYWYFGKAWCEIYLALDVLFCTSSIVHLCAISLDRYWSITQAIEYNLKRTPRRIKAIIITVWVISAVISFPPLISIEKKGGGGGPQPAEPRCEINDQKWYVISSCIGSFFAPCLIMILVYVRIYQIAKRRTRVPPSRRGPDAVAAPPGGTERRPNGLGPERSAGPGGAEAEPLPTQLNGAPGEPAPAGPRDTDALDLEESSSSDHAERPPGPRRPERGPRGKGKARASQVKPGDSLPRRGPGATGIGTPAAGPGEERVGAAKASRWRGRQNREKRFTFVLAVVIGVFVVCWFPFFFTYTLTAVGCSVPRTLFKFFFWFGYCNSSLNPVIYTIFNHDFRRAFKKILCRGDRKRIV
The experiment in a line: Antagonistic activity as [35S]GTP gamma-S binding at alpha-2a adrenergic receptor expressed in CHO cells. The format is functional, cell-based. Put shortly:
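Membranes (40 μg/mL) from CHO cells stably expressing human α2A receptor, preincubated 30 min at room temperature with drug in 20 mM HEPES pH 7.4, 100 mM NaCl, 3 μM GDP, 3 mM MgCl2; 0.2 nM [35S]GTPγS added, 60 min room temperature, NA 10 μM as agonist. Nonspecific: 10 μM GTPγS. Filtration, scintillation counting; pKB from IC50 corrected for agonist concentration/EC50.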
(In general: GTPγS is a poorly hydrolysed GTP analogue; its binding reports G protein activation.)

Assay [5] addresses T3, Adrenergic receptor alpha-2 (Rattus norvegicus, UniProt P22086+P19328+P22909).
T3 sequence (P22086 whole entry): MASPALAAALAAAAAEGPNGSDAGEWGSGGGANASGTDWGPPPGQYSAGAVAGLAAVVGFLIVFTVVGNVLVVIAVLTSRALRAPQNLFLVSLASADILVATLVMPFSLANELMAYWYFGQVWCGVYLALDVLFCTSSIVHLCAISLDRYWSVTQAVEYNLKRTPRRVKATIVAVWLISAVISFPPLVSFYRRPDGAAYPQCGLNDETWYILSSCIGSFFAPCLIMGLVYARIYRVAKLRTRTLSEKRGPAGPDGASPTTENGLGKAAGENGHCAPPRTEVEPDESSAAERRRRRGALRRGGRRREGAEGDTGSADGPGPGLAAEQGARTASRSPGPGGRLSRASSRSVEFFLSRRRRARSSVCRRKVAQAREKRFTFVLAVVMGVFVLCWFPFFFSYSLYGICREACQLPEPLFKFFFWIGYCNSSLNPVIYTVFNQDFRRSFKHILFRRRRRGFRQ
T3 sequence (P19328 whole entry): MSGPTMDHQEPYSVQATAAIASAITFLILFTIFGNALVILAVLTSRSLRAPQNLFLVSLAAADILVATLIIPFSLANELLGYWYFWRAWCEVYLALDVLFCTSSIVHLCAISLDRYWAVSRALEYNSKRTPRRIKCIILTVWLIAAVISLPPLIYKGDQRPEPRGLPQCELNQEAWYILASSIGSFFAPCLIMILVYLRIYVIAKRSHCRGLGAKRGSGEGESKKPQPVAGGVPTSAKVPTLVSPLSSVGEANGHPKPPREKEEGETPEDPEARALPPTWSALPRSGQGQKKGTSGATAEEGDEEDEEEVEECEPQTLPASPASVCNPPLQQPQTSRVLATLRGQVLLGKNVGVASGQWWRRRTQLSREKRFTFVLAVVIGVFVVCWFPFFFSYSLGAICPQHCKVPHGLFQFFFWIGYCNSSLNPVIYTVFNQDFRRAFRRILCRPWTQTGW
T3 sequence (P22909 whole entry): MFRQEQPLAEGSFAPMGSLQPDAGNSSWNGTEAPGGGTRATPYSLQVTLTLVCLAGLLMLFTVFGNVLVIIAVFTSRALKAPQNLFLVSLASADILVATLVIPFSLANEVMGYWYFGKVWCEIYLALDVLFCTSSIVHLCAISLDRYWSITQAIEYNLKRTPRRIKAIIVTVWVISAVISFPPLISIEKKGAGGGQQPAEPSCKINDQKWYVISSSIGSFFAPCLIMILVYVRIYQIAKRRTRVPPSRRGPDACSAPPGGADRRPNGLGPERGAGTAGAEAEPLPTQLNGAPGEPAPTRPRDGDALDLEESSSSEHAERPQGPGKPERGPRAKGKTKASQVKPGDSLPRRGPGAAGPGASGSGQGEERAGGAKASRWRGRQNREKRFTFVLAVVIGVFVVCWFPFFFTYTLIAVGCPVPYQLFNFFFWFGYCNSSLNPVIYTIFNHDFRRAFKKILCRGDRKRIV
In words: In vitro binding affinity against alpha-2 adrenergic receptor of rat in presence of [3H]-RX 821002 radioligand. Format: protein assay.

The target of assay [6] is T4, Alpha-2A adrenergic receptor (Homo sapiens, UniProt P08913).
T4 sequence (P08913 whole entry): T2 sequence (whole entry)
In words: Binding affinity for human alpha-2 adrenergic receptor expressed in CHO cell. Format: cell-based.

Results on 18 compounds are retold here after ChEMBL document CHEMBL1134363 (J Med Chem, 2001).

Where only a bound is given, the exact number is not on record here.

Sequence of Norepinephrine transporter (Q9WTR4 whole entry): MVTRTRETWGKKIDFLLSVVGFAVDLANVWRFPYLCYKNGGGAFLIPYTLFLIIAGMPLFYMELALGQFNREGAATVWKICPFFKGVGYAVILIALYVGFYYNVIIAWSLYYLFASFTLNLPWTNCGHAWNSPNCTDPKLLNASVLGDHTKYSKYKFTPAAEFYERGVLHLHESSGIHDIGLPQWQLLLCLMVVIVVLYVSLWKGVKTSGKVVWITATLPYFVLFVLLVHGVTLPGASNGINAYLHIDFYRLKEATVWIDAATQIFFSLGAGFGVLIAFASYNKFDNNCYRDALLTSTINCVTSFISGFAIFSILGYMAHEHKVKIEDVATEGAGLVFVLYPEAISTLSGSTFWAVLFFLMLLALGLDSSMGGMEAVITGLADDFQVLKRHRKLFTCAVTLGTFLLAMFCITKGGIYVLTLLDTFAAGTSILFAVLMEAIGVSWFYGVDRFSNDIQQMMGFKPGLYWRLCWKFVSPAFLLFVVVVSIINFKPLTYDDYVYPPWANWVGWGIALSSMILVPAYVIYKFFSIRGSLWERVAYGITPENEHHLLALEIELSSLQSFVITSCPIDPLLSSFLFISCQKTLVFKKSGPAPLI

In the case of `Fc1ccc2c(c1)C=C(CC1CN=CN1)CC2` (stereo not drawn), the results for the Ki in assay [1], in assay [3] and in assay [6] were 50.1 nM, 1.58 nM and 158 nM, respectively. Also, the results for the “Log Ki” value in assay [2] and in assay [5] were -6.6 and -6.7, respectively. In assay [4], the pKB (in general, the negative decadic logarithm of the KB, by convention in mol/L) amounted to 6.7.

Regarding `Fc1cccc2c1C=C(CC1CN=CN1)CC2` (stereo not drawn), the inhibition constant (Ki) – broadly, a measure of affinity in units of concentration, obtained from inhibition or displacement – in assay [1] was 126 nM; in assay [3], 79.4 nM; in assay [6], 39.8 nM. For the same compound, the “Log Ki” value in assay [2] is recorded as -6.3; in assay [5] it was -7.4. This compound also came in with a pKB in assay [4] of 6.8.

In the case of `CCC1(c2c[nH]cn2)Cc2ccccc2C1` [ATIPAMEZOLE], in assay [2], the “Log Ki” value is on record as -5.7. In assay [4], this compound showed a pKB of 8.9.

Compound `CNCCC(Oc1ccc(C(F)(F)F)cc1)c1ccccc1` (stereo not drawn) had a pKB in assay [4] of 7.4.

In the case of `C1=NCC(CC2Cc3ccccc3C2)N1` (stereo not drawn), the values for the inhibitory constant (Ki) in assay [1], in assay [3] and in assay [6] were 39.8 nM, 63.1 nM and 3.98 nM, respectively. In addition, the figures for the “Log Ki” value in assay [2] and in assay [5] were -6.3 and -8.7, respectively. In assay [4], this compound returned a pKB of 8.1.

Take `C1=NCC([C@@H]2[C@@H]3Cc4ccccc4C[C@@H]32)N1` (stereo partly drawn): the inhibition constant (Ki) is 50.1 nM in assay [1] and over 1000 nM in assay [3]. The “Log Ki” value in assay [2] is on record as -6.1; in assay [5], -5.5.

With `CN[C@H](CC(C)C)C(=O)N[C@H]1C(=O)N[C@@H](CC(N)=O)C(=O)N[C@H]2C(=O)N[C@H]3C(=O)N[C@H](C(=O)N[C@H](C(=O)O)c4cc(O)cc(O)c4-c4cc3ccc4O)[C@H](O)c3ccc(c(Cl)c3)Oc3cc2cc(c3O[C@@H]2O[C@H](CO)[C@@H](O)[C@H](O)[C@H]2O[C@H]2C[C@](C)(N)[C@H](O)[C@H](C)O2)Oc2ccc(cc2Cl)[C@H]1O` [VANCOMYCIN], the Ki in assay [1] was 15.8 nM; in assay [3], 50.1 nM. The “Log Ki” value in assay [2] is given as -6; in assay [5] it was -6.9. In assay [4], this compound registered a pKB of 6.7.

Take `C1=C(Cc2c[nH]cn2)CCc2ccccc21`: the figures for the Ki in assay [1] and in assay [3] were 794 nM and 631 nM, respectively. In addition, the results for the “Log Ki” value in assay [2] and in assay [5] were -7.3 and -8.9, respectively.

`C1=NC(CC2CCc3ccccc3O2)CN1` (stereo not drawn): the inhibitory constant (Ki) in assay [1] was 794 nM; in assay [3], 501 nM. Also, the “Log Ki” value in assay [2] is recorded as -6.5; in assay [5], -7.3.

Take `Cc1cccc2c1C=C(CC1CN=CN1)CC2` (stereo not drawn): the Ki in assay [1] was 1000 nM; in assay [3], 12.6 nM. The entries for the “Log Ki” value in assay [2] and in assay [5] were -6.2 and -6.8, respectively.

`CCC1(c2cnc[nH]2)Cc2ccccc2C1` [ATIPAMEZOLE]: the results for the inhibition constant (Ki) in assay [1], in assay [3] and in assay [6] were over 10000 nM, over 3160 nM and 3.16 nM, respectively.

As for `C1=NCC(CC2=Cc3ccccc3C2)N1` (stereo not drawn), the results for the inhibition constant Ki in assay [1] and in assay [3] were 31.6 nM and 79.4 nM, respectively. In addition, the “Log Ki” value in assay [2] was -5.9; in assay [5], -7.8.

For `Fc1cccc2c1CC(CC1CN=CN1)C2` (stereo not drawn), the inhibition constant Ki in assay [1] and in assay [3] was 100 nM in each case. Besides, the results for the “Log Ki” value in assay [2] and in assay [5] were -6.8 and -8.9, respectively.

Take `Fc1cc2c(cc1F)CC(CC1CN=CN1)C2` (stereo not drawn): the inhibitory constant (Ki) is 100 nM in assay [1] and 12.6 nM in assay [3]. Moreover, the “Log Ki” value in assay [2] is -6.1; in assay [5], -7.3.

Turning to `C1=NCC(CC2=Cc3ccccc3OC2)N1` (stereo not drawn), the Ki was 63.1 nM in assay [1] and 251 nM in assay [3]. Moreover, the “Log Ki” value is -5.8 in assay [2] and -6.9 in assay [5].

As to `CC1(C)CC(CC2CN=CN2)=Cc2ccccc21` (stereo not drawn), the inhibition constant (Ki) in assay [1] is 39.8 nM; in assay [3] it was over 10000 nM. Besides, the entries for the “Log Ki” value in assay [2] and in assay [5] were -6.1 and -6, respectively.

Regarding `C[C@@]1(C[C@@H]2CN=CN2)CCc2ccccc2C1`, the figures for the Ki in assay [1] and in assay [3] were 200 nM and 10 nM, respectively. The “Log Ki” value is listed as -6 in assay [2] and -7.1 in assay [5].

Turning to `CC1(CC2=Cc3ccccc3CC2)CN=CN1` (stereo not drawn), the Ki in assay [1] is 316 nM; in assay [3], 63.1 nM. Also, the entries for the “Log Ki” value in assay [2] and in assay [5] were -5.9 and -6.1, respectively.
